The text below walks through data of PubChem BioAssay AID623895 (Broad Institute, 2012).

Activity calls are given as the source filed them.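 Rule for the calls: active = compounds with an ATP-loss curve whose half-maximal dose stays within twice the top dose, in every run; inconclusive = mixed run calls, weak flat effects or poor fits; inactive = the rest, including opposite-direction effects.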

For test [1], the system named is ldlA[mSR-BI] CHO cells viability, ATP luminescence, 24 h. Briefly: viability loss of SR-BI expressing CHO cells – cell-based, 24 h, ATP luminescence, dry powder, set 6, cytotoxicity control for SR-BI HDL uptake inhibitor project, dose response (AID 623895). The method in brief: (§1)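 Timing: 24 h at 37 °C, read after 10 min; material: ldlA[mSR-BI] cells; input: 4,000 cells per well; technique: ATP luminescence (Cell Titer Glo); dosing: 8 compound concentrations; buffer or medium: Ham's F12 growth medium with 10% FCS; read-out basis: viability IC50 from dose-response fit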

Assay in test [2]: as above
As to conditions: ldlA[mSR-BI] CHO cells viability, ATP luminescence, 24 h; at 35 µM (top of the series). The method in brief: as §1

In the case of `C[C@@H]1CN([C@H](C)CN(C)C)C(=O)c2cc(NC(=O)Cc3cn(C)c4ccccc34)ccc2O[C@H]1CN(C)S(=O)(=O)c1ccc(Cl)cc1`, the AC50 – broadly, the midpoint of the concentration-response curve, whichever way the signal moves – in test [1] is 15.3 µM.

With `CC(C)CN(C(=O)COC(=O)C12CC3CC(CC(O)(C3)C1)C2)C1CCS(=O)(=O)C1` (stereo unspecified), the activity change, negative = cytotoxicity in test [2] was -14.1% (inactive).

For `Cc1noc(C)c1NC(=O)N(C)C[C@@H]1Oc2ccc(NC(=O)Cc3cn(C)c4ccccc34)cc2C(=O)N([C@H](C)CO)C[C@H]1C`, the activity change, negative = cytotoxicity in test [2] is 10.5% (inactive). On to `C[C@@H]1CN([C@@H](C)CO)C(=O)Cc2cc(N(C)C)ccc2O[C@@H]1CN(C)Cc1ccc(C(=O)O)cc1`, for which the activity change, negative = cytotoxicity in test [2] is 4.97% (inactive).

Consider `C[C@@H]1CN([C@H](C)CO)C(=O)c2cc(NC(=O)Cc3cn(C)c4ccccc34)ccc2O[C@H]1CN(C)C(=O)Nc1ccccc1`, for which the activity change, negative = cytotoxicity in test [2] is -12.4% (inactive). For `C[C@@H]1CN([C@H](C)CO)C(=O)c2cc(NC(=O)Cc3cn(C)c4ccccc34)ccc2O[C@H]1CN(C)C(=O)Nc1ccc(C(F)(F)F)cc1`, the activity change, negative = cytotoxicity in test [2] is -31.9% (inactive). As to `COc1ccc(S(=O)(=O)N(C)C[C@@H]2Oc3ccc(NC(=O)Cc4cn(C)c5ccccc45)cc3C(=O)N([C@H](C)CO)C[C@H]2C)cc1`, in test [2], the activity change, negative = cytotoxicity was -20.3% (inactive). Still for that read-out and setting: as for `C[C@@H]1CN([C@@H](C)CO)C(=O)c2cc(NC(=O)NC3CCCCC3)ccc2O[C@H]1CN(C)Cc1ccncc1`, the figure is 5.45% (inactive); as for `C[C@@H]1CN([C@H](C)CO)C(=O)c2cc(NC(=O)CCCN(C)C)ccc2O[C@H]1CN(C)S(=O)(=O)c1ccc(Cl)cc1`, 15.7% (inactive). Take `O=C1C2C3C=CC(C3)C2C(=O)N1c1cccc(N2C(=O)C3C4C=CC(C4)C3C2=O)n1` (stereo unspecified): in test [2], the activity change, negative = cytotoxicity was -8.55% (inactive).

As to `C[C@@H]1CN([C@H](C)CO)C(=O)c2cc(NC(=O)Cc3cn(C)c4ccccc34)ccc2O[C@H]1CN(C)Cc1ccncc1`, the activity change, negative = cytotoxicity in test [2] was -16.9% (inactive). As for `C[C@@H]1CN([C@H](C)CO)C(=O)c2cc(NC(=O)Cc3cn(C)c4ccccc34)ccc2O[C@H]1CN(C)S(=O)(=O)c1cn(C)cn1`, the activity change, negative = cytotoxicity in test [2] was -6.33% (inactive). Still for that read-out and setting: the figure for `C[C@@H]1CN([C@H](C)CO)C(=O)c2cc(NC(=O)Cc3cn(C)c4ccccc34)ccc2O[C@H]1CN(C)S(=O)(=O)c1ccc(Cl)cc1` is -19.8% (inactive); for `C[C@@H]1CN([C@H](C)CO)C(=O)c2cc(NC(=O)Cc3cn(C)c4ccccc34)ccc2O[C@@H]1CN(C)S(=O)(=O)c1ccc(Cl)cc1` it is -21.3% (inactive); for `C[C@@H]1CN([C@H](C)CO)C(=O)c2cc(NC(=O)C3CCCCC3)ccc2O[C@H]1CN(C)S(=O)(=O)c1ccccc1Cl` it is -18.6% (inactive). On the same count and under the same terms, as for `Cc1ccc(S(=O)(=O)N(C)C[C@@H]2Oc3ccc(NC(=O)Cc4cn(C)c5ccccc45)cc3C(=O)N([C@H](C)CO)C[C@H]2C)cc1`, the figure is -12.8% (inactive); as for `C[C@H](C(=O)NC1CCCC1)N(C(=O)Cn1nnc(-c2ccc3c(c2)OCO3)n1)C1CCCCC1`, -16.5% (inactive).

As to `COc1ccc(-c2nnn(CC(=O)N(C3CCCCC3)C(C)C(=O)NC3CCCCC3)n2)cc1OC` (stereo unspecified), the activity change, negative = cytotoxicity in test [2] is -9.26% (inactive). As for `C[C@@H]1CN([C@H](C)CO)C(=O)c2cc(NC(=O)C3CC3)ccc2O[C@H]1CN(C)S(=O)(=O)c1ccc(Cl)cc1`, in test [2], the activity change, negative = cytotoxicity was -13% (inactive).

For `CO[C@H]1CN(C)C(=O)c2cc(NC(=O)c3ccccc3F)ccc2OC[C@@H](C)N(C(C)=O)C[C@@H]1C`, the activity change, negative = cytotoxicity in test [2] was 1.07% (inactive). On the same count and under the same terms, the figure for `Cc1ccccc1-c1ccc2c(c1)O[C@@H](CN(C)C(=O)Nc1ccc(F)cc1)[C@H](C)CN([C@@H](C)CO)S2(=O)=O` is -23.7% (inactive).

Take `C[C@@H]1CN([C@H](C)CO)C(=O)c2cc(NC(=O)Cc3cn(C)c4ccccc34)ccc2O[C@H]1CN(C)Cc1ccc(-c2ccccc2)cc1`: the activity change, negative = cytotoxicity in test [2] is -34.9% (inactive). For `CC(C)NC(=O)Nc1ccc2c(c1)C(=O)N([C@H](C)CO)C[C@@H](C)[C@H](CN(C)S(=O)(=O)c1ccc(Cl)cc1)O2`, in test [2], the activity change, negative = cytotoxicity is 3.09% (inactive). On the same count and under the same terms, as for `C[C@H](CO)N1C[C@H](C)[C@H](CN(C)S(=O)(=O)c2ccc(Cl)cc2)Oc2ccc(NC(=O)Cc3cn(C)c4ccccc34)cc2C1=O`, the figure is -19.8% (inactive). Consider `C[C@@H]1CN([C@H](C)CO)C(=O)c2cc(NC(=O)Cc3cn(C)c4ccccc34)ccc2O[C@H]1CN(C)S(C)(=O)=O`, for which the activity change, negative = cytotoxicity in test [2] was -4.79% (inactive). For the compound `CCCCCCC1CCC/C1=N\NC(N)=S` (stereo unspecified), the AC50 in test [1] was 3.81 µM. Regarding `C[C@@H]1CN([C@H](C)CO)C(=O)c2cc(NC(=O)Cc3cn(C)c4ccccc34)ccc2O[C@H]1CN(C)Cc1ccc(C(=O)O)cc1`, the activity change, negative = cytotoxicity in test [2] was -1% (inactive). For `C[C@H]1CN([C@@H](C)CO)C(=O)c2cc(NC(=O)Cc3cn(C)c4ccccc34)ccc2O[C@@H]1CN(C)S(=O)(=O)c1ccc(Cl)cc1`, the activity change, negative = cytotoxicity in test [2] was -20.1% (inactive). Still for that read-out and setting: as for `Cc1noc(C)c1S(=O)(=O)Nc1ccc2c(c1)C(=O)N([C@H](C)CO)C[C@@H](C)[C@H](CN(C)S(=O)(=O)c1ccc(Cl)cc1)O2`, the figure is -15.6% (inactive).

Consider `COc1ccc(S(=O)(=O)Nc2ccc3c(c2)C(=O)N([C@H](C)CO)C[C@@H](C)[C@H](CN(C)S(=O)(=O)c2ccc(Cl)cc2)O3)cc1`, for which the activity change, negative = cytotoxicity in test [2] was -22.9% (inactive). On the same count and under the same terms, as for `C[C@@H]1CN([C@H](C)CO)C(=O)c2cc(NC(=O)Cc3cn(C)c4ccccc34)ccc2O[C@H]1CN(C)Cc1ccc(C(=O)Nc2ccccc2N)cc1`, the figure is -12.9% (inactive); as for `C[C@@H]1CN([C@@H](C)CO)C(=O)Cc2cc(NS(=O)(=O)c3cn(C)cn3)ccc2O[C@H]1CN(C)Cc1ccc(Cl)c(Cl)c1`, 3.09% (inactive). Same read-out and setting: as for `COCC(=O)N1CCc2cc(-c3csc(NC(=O)c4cc(OC)cc(OC)c4)n3)ccc21`, the figure is 3.3% (inactive); as for `CC(C)NC(=O)Nc1cccc2c1O[C@@H](CN(C)Cc1ccc(C(F)(F)F)cc1)[C@@H](C)CN([C@@H](C)CO)C2=O`, -11.3% (inactive).

With `C[C@@H]1CN([C@@H](C)CO)C(=O)c2cc(NC(=O)Cc3cn(C)c4ccccc34)ccc2O[C@H]1CN(C)S(=O)(=O)c1ccc(Cl)cc1`, the activity change, negative = cytotoxicity in test [2] was -25.3% (inactive). The same measure, in the same setting: as for `C[C@@H]1CN([C@H](C)CO[Si](C)(C)C(C)(C)C)C(=O)c2cc(NC(=O)C3CCCCC3)ccc2O[C@H]1CN(C)C(=O)c1ccc(Cl)cc1`, the figure is -16.8% (inactive). `COc1c(NC(=O)C(=O)c2ccc(OCCN3CCOCC3)c3ccccc23)cc(C(C)(C)C)cc1NS(C)(=O)=O`: the AC50 in test [1] is 34.3 µM. As for `C[C@@H]1CN([C@H](C)CO)C(=O)c2cc(NS(=O)(=O)c3ccc(F)cc3)ccc2O[C@H]1CN(C)S(=O)(=O)c1ccc(Cl)cc1`, in test [2], the activity change, negative = cytotoxicity is -2.92% (inactive). The same measure, in the same setting: the figure for `C[C@@H]1CN([C@H](C)CO)C(=O)Cc2cc(NC(=O)Cc3cn(C)c4ccccc34)ccc2O[C@H]1CN(C)S(=O)(=O)c1ccc(F)cc1` is -0.321% (inactive); for `C[C@@H]1CN([C@H](C)CO)C(=O)c2cc(NS(=O)(=O)c3cccs3)ccc2O[C@H]1CN(C)S(=O)(=O)c1ccc(Cl)cc1` it is 1.79% (inactive); for `CCCNC(=O)N(C)C[C@@H]1Oc2cc(-c3cncnc3)ccc2S(=O)(=O)N([C@@H](C)CO)C[C@@H]1C` it is -5.43% (inactive).
